Data: ChEMBL document CHEMBL1156149, “Cyclic sulfones as novel P3-caps for hepatitis C virus NS3/4A (HCV NS3/4A) protease inhibitors: synthesis and evaluation of inhibitors with improved potency and pharmacokinetic profiles” (J Med Chem, 2010)

Columns and labels:
[1] = Inhibition of HCV NS3/4A protease; set-up: species or system Hepacivirus hominis
Hepatitis C virus = test: Antiviral activity against Hepatitis C virus infected in human hepatoma cells assessed as inhibition of viral replication; format: functional, organism-based, Hepacivirus hominis
[2] = Plasma concentration in monkey at 3 mg/kg, po after 8 hrs; format: ADME, organism-based, Macaca mulatta; set-up: dose 3 mg/kg, route oral; conditions: rhesus monkey
[3] = AUC (0 to 24 hrs) in monkey at 3 mg/kg, po; format: ADME, organism-based, Macaca mulatta; set-up: time < 24 hr, dose 3 mg/kg, route oral; conditions: rhesus monkey, plasma
[4] = Ratio of plasma concentration in monkey at 3 mg/kg, po after 8 hrs to EC90 for Hepatitis C virus; format: ADME, organism-based; set-up: dose 3 mg/kg, route oral; conditions: in vivo
[5] = AUC (0 to 6 hrs) in rat at 10 mg/kg, po; format: ADME, organism-based; set-up: time < 6 hr, dose 10 mg/kg, route oral; conditions: plasma
Summary of the method: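 Rats dosed orally at 10 mg/kg in 0.4% methylcellulose in water, in a rapid rat protocol. Blood was withdrawn periodically and pooled, and plasma AUC was calculated over the stated interval.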

[6] = Bioavailability in monkey at 3 mg/kg; format: ADME, organism-based, Macaca mulatta; conditions: rhesus monkey, in vivo
[7] = AUC in monkey at 3 mg/kg; format: ADME, organism-based, Macaca mulatta; set-up: dose 3 mg/kg; conditions: rhesus monkey, plasma
Summary of the method: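 Oral dosing of monkeys at 3 mpk, with compound suspended in 0.4% methylcellulose. Exposure was reported as plasma AUC(0-24h) in μM h. Plasma concentration at 8 h was also taken and expressed as a ratio to cellular EC90.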

[8] = AUC in rat at 10 mg/kg; format: ADME, organism-based; set-up: dose 10 mg/kg; conditions: plasma
Summary of the method: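 Rats were given compound orally at 10 mg/kg in 0.4% methylcellulose in water. Blood was sampled periodically and pooled (rapid rat protocol). Plasma exposure was reported as AUC(0-6h) in μM h.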

SMILES	Ki [1] [µM]	EC90 (Hepatitis C virus) [µM]	also measured
C=CCNC(=O)C(=O)[C@H](CCC1CC1)NC(=O)[C@@H]1[C@H]2[C@@H](CN1C(=O)[C@@H](NC(=O)NC1([C@H]3CCCCS3(=O)=O)CCCCC1)C(C)(C)C)C2(C)C	0.004	0.04	
CC1(NC(=O)N[C@H](C(=O)N2C[C@@H]3[C@H]([C@H]2C(=O)NC(CC2CCC2)C(=O)C(N)=O)C3(C)C)C(C)(C)C)CCCCC1 (some centres undefined)	0.009		EC90 (Hepatitis C virus; read-out: EC90): 0.2 µM
CCCC[C@H](NC(=O)[C@@H]1[C@H]2[C@@H](CN1C(=O)[C@@H](NC(=O)NC1([C@H]3CCCCS3(=O)=O)CCCCC1)C(C)(C)C)C2(C)C)C(=O)C(=O)NC1CC1	0.01	0.05	
C=CCNC(=O)C(=O)[C@H](CCCC)NC(=O)[C@@H]1[C@H]2[C@@H](CN1C(=O)[C@@H](NC(=O)NC1([C@H]3CCCCS3(=O)=O)CCCCC1)C(C)(C)C)C2(C)C	0.012	0.06	
CCC[C@H](NC(=O)[C@@H]1[C@H]2[C@@H](CN1C(=O)[C@@H](NC(=O)NC1([C@H]3CCCCS3(=O)=O)CCCCC1)C(C)(C)C)C2(C)C)C(=O)C(=O)NC1CC1	0.012	0.04	
CC(C)(C)[C@H](NC(=O)NC1([C@H]2CCCS2(=O)=O)CCCCC1)C(=O)N1C[C@@H]2[C@H]([C@H]1C(=O)N[C@@H](CCC1CC1)C(=O)C(=O)NC1CC1)C2(C)C	0.004	0.04	
CCCC[C@H](NC(=O)[C@@H]1[C@H]2[C@@H](CN1C(=O)[C@@H](NC(=O)NC1([C@H]3CCCCS3(=O)=O)CCCCC1)C1(C)CCCCC1)C2(C)C)C(=O)C(=O)NC1CC1	0.008	0.1	
CCC[C@H](NC(=O)[C@@H]1[C@H]2[C@@H](CN1C(=O)[C@@H](NC(=O)NC1([C@H]3CCCCS3(=O)=O)CCCCC1)C1(C)CCCCC1)C2(C)C)C(=O)C(=O)NC1CC1	0.007	0.05	
CC1([C@H](NC(=O)NC2([C@H]3CCCS3(=O)=O)CCCCC2)C(=O)N2C[C@@H]3[C@H]([C@H]2C(=O)N[C@@H](CCC2CC2)C(=O)C(=O)NC2CC2)C3(C)C)CCCCC1	0.003	0.04	concentration at 8 h [2]: 303 nM; AUC(0-t) at 24 h [3]: 3.5 µM·h; Ratio [4]: 8
C=CCNC(=O)C(=O)C(CCC)NC(=O)[C@@H]1[C@H]2[C@@H](CN1C(=O)[C@@H](NC(=O)NC1([C@H]3CCCS3(=O)=O)CCCCC1)C(C)(C)C)C2(C)C (mixture of isomers)	0.006	0.035	
CCCC[C@H](NC(=O)[C@@H]1C2C(CN1C(=O)[C@@H](NC(=O)NC1([C@@H]3CCCS3(=O)=O)CCCCC1)C(C)(C)C)C2(C)C)C(=O)C(=O)NC1CC1 (single isomer, unassigned)	0.004	0.03	
CCCC[C@H](NC(=O)[C@@H]1C2C(CN1C(=O)[C@@H](NC(=O)NC1([C@H]3CCS3(=O)=O)CCCCC1)C(C)(C)C)C2(C)C)C(=O)C(=O)NC1CC1 (single isomer, unassigned)	0.01	0.06	
CCCC[C@H](NC(=O)[C@@H]1C2C(CN1C(=O)[C@@H](NC(=O)NC1([C@@H]3CCS3(=O)=O)CCCCC1)C(C)(C)C)C2(C)C)C(=O)C(=O)NC1CC1 (single isomer, unassigned)	0.005	0.12	
CCCC[C@H](NC(=O)[C@@H]1C2C(CN1C(=O)[C@@H](NC(=O)NC1([C@@H]3CCCCS3(=O)=O)CCCCC1)C(C)(C)C)C2(C)C)C(=O)C(=O)NC1CC1 (single isomer, unassigned)	0.011	0.06	
C=CCNC(=O)C(=O)[C@H](CCC)NC(=O)[C@@H]1C2C(CN1C(=O)[C@@H](NC(=O)NC1([C@H]3CCCCS3(=O)=O)CCCCC1)C(C)(C)C)C2(C)C (single isomer, unassigned)	0.003	0.03	
C=CCNC(=O)C(=O)[C@H](CCCC)NC(=O)[C@@H]1C2C(CN1C(=O)[C@@H](NC(=O)NC1([C@H]3CCCS3(=O)=O)CCCCC1)C(C)(C)C)C2(C)C (single isomer, unassigned)	0.003	0.03	AUC(0-t) at 24 h [3]: 2.2 µM·h
C=CCNC(=O)C(=O)[C@H](CCC1CC1)NC(=O)[C@@H]1C2C(CN1C(=O)[C@@H](NC(=O)NC1([C@H]3CCCS3(=O)=O)CCCCC1)C(C)(C)C)C2(C)C (single isomer, unassigned)	0.004	0.035	
CC1(C)C2CN(C(=O)[C@@H](NC(=O)NC3([C@H]4CCCCS4(=O)=O)CCCCC3)C(C)(C)C)[C@H](C(=O)N[C@@H](CCC3CC3)C(=O)C(=O)NC3CC3)C21 (single isomer, unassigned)	0.006	0.04	
CCC[C@H](NC(=O)[C@@H]1C2C(CN1C(=O)[C@@H](NC(=O)NC1([C@H]3CCCS3(=O)=O)CCCCC1)C(C)(C)C)C2(C)C)C(=O)C(=O)NC1CC1 (single isomer, unassigned)	0.004	0.02	
CCCC[C@H](NC(=O)[C@@H]1C2C(CN1C(=O)[C@@H](NC(=O)NC1([C@H]3CCCS3(=O)=O)CCCCC1)C1(C)CCCCC1)C2(C)C)C(=O)C(=O)NC1CC1 (single isomer, unassigned)	0.003	0.02	concentration at 8 h [2]: 742 nM; AUC(0-t) at 24 h [3]: 9 µM·h; Ratio [4]: 37
CCC[C@H](NC(=O)[C@@H]1C2C(CN1C(=O)[C@@H](NC(=O)NC1([C@H]3CCCS3(=O)=O)CCCCC1)C1(C)CCCCC1)C2(C)C)C(=O)C(=O)NC1CC1 (single isomer, unassigned)	0.002	0.02	concentration at 8 h [2]: 934 nM; AUC(0-t) at 24 h [3]: 20.8 µM·h; Ratio [4]: 47
CCCC[C@H](NC(=O)[C@@H]1C2C(CN1C(=O)[C@@H](NC(=O)NC1([C@H]3CCCS3(=O)=O)CCCCC1)C(C)(C)C)C2(C)C)C(=O)C(=O)NC1CC1 (single isomer, unassigned)	0.004	0.02	concentration at 8 h [2]: 10 nM; AUC(0-t) at 24 h [3]: 0.4 µM·h; AUC(0-t) at 6 h [5]: 0.9 µM·h; Ratio [4]: 0.5
CC(C)(C)NC(=O)N[C@H](C(=O)N1C[C@H]2[C@@H]([C@H]1C(=O)NC(CC1CCC1)C(=O)C(N)=O)C2(C)C)C(C)(C)C (some centres undefined) [BOCEPREVIR]	0.014		bioavailability [6]: 4%; AUC(0-t) at 24 h [3]: 0.12 µM·h; EC90 (Hepatitis C virus; read-out: EC90): 0.35 µM; AUC [7]: 0.12 µM·h; AUC [8]: 1.52 µM·h
